Source: ChEMBL document CHEMBL1154447, “Synthesis, antimicrobial activity, pharmacophore analysis of some new 2-(substitutedphenyl/benzyl)-5-[(2-benzofuryl)carboxamido]benzoxazoles” (2008)

Assays:
Assay type in all cases: functional
Escherichia coli [1] = assay: Antibacterial activity against Escherichia coli isolate containing extended spectrum beta lactamase after 24 hrs by twofold serial dilution technique
Outline: (§1)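 Broth microdilution in Mueller-Hinton broth. Isolates were subcultured overnight on MHA at 37 °C and passaged at least twice. McFarland 0.5 cultures […] were diluted to 10⁵ cfu/ml, giving 10⁴ cfu/ml per well, over two-fold compound dilutions. Plates were incubated at 37 °C in a humid chamber for 24 h. MIC was the lowest concentration completely inhibiting macroscopic growth. Triplicate per run.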

Candida albicans [2] = assay: Antifungal activity against Candida albicans ATCC 10231 after 48 hrs by twofold serial dilution technique; settings: ATCC 10231, 48 h
Outline: (§2)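 Yeasts were subcultured on SDA at 35 °C for 24-48 h and passaged twice. Broth microdilution followed CLSI M27-A in RPMI-1640 with L-glutamine, MOPS-buffered to pH 7. Inoculum was McFarland 0.5 (10⁶ cfu/ml) diluted to 10⁴ cfu/ml, giving 10³ cfu/ml per well. Incubated at 35 °C in a humid chamber and read at 48 h as the lowest concentration with no macroscopic growth. Triplicate per run.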

Escherichia coli [3] = assay: Antibacterial activity against Escherichia coli ATCC 25922 after 24 hrs by twofold serial dilution technique; settings: ATCC 25922, 24 h; outline: as §1
Pseudomonas aeruginosa [4] = assay: Antibacterial activity against Pseudomonas aeruginosa […] after 24 hrs by twofold serial dilution technique; outline: as §1
Candida albicans [5] = assay: Antifungal activity against biofilm-positive Candida albicans isolate after 48 hrs by twofold serial dilution technique; outline: as §2
Bacillus subtilis [6] = assay: Antibacterial activity against ceftriaxone-resistant Bacillus subtilis isolate after 24 hrs by twofold serial dilution technique
Outline: (§3)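 Broth microdilution in Mueller-Hinton broth. Strains were subcultured overnight on MHA at 37 °C and passaged at least twice. McFarland 0.5 cultures […] were diluted to 10⁵ cfu/ml, giving 10⁴ cfu/ml per well, against two-fold dilutions from 1000 to 0.06. Solvent and medium controls were included. Plates were held at 37 °C in a humid chamber for 24 h, in triplicate. MIC is the lowest concentration with no macroscopic growth.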

Bacillus subtilis [7] = assay: Antibacterial activity against Bacillus subtilis ATCC 6633 after 24 hrs by twofold serial dilution technique; settings: ATCC 6633, 24 h; outline: as §3
Klebsiella pneumoniae [8] = assay: Antibacterial activity against Klebsiella pneumoniae RSHM 574 after 24 hrs by twofold serial dilution technique; outline: as §1
Klebsiella pneumoniae [9] = assay: Antibacterial activity against Klebsiella pneumoniae isolate containing extended spectrum beta lactamase after 24 hrs by twofold serial dilution technique; outline: as §1
Pseudomonas aeruginosa [10] = assay: Antibacterial activity against gentamicin-resistant Pseudomonas aeruginosa isolate after 24 hrs by twofold serial dilution technique; outline: as §3
Pichia kudriavzevii = assay: Antifungal activity against Candida krusei ATCC 6258 after 48 hrs by twofold serial dilution technique; settings: ATCC 6258, 48 h; outline: as §2
Staphylococcus aureus [11] = assay: Antibacterial activity against Staphylococcus aureus ATCC 25923 after 24 hrs by twofold serial dilution technique; settings: ATCC 25923, 24 h; outline: as §1
Staphylococcus aureus [12] = assay: Antibacterial activity against methicillin-resistant Staphylococcus aureus isolate after 24 hrs by twofold serial dilution technique; outline: as §3

Measured: MIC

O=C(Nc1ccc2oc(-c3ccccc3)nc2c1)c1cc2ccccc2o1
125 µg/mL: Escherichia coli [1] | Bacillus subtilis [7] | Klebsiella pneumoniae [9]
250 µg/mL: Bacillus subtilis [6]
62.5 µg/mL: all other assays above

CO[C@H]1/C=C/O[C@@]2(C)Oc3c(C)c(O)c4c(O)c(c(/C=N/N5CCN(C)CC5)c(O)c4c3C2=O)NC(=O)/C(C)=C\C=C\[C@H](C)[C@H](O)[C@@H](C)[C@@H](O)[C@@H](C)[C@H](OC(C)=O)[C@@H]1C [RIFAMPIN]
0.9 µg/mL: Staphylococcus aureus [12]
1.9 µg/mL: Escherichia coli [3] | Klebsiella pneumoniae [8]
> 500 µg/mL: Pseudomonas aeruginosa [4] | Pseudomonas aeruginosa [10]
0.12 µg/mL: Bacillus subtilis [7]
7.8 µg/mL: Klebsiella pneumoniae [9]
0.06 µg/mL: Staphylococcus aureus [11]
3.9 µg/mL: Escherichia coli [1] | Bacillus subtilis [6]

O=C(Nc1ccc2oc(Cc3ccc(Br)cc3)nc2c1)c1cc2ccccc2o1
31.2 µg/mL: Pseudomonas aeruginosa [4]
15.6 µg/mL: Pseudomonas aeruginosa [10]
125 µg/mL: Escherichia coli [1] | Bacillus subtilis [6] | Bacillus subtilis [7] | Staphylococcus aureus [11]
62.5 µg/mL: all other assays above

O=C(Nc1ccc2oc(Cc3ccc(Cl)cc3)nc2c1)c1cc2ccccc2o1
62.5 µg/mL: Candida albicans [2] | Escherichia coli [3] | Candida albicans [5] | Klebsiella pneumoniae [8]
31.2 µg/mL: Pseudomonas aeruginosa [4]
125 µg/mL: all other assays above

O=C(Nc1ccc2oc(-c3ccc(F)cc3)nc2c1)c1cc2ccccc2o1
31.2 µg/mL: Pseudomonas aeruginosa [4] | Staphylococcus aureus [12]
125 µg/mL: Escherichia coli [1] | Bacillus subtilis [6] | Klebsiella pneumoniae [9] | Pichia kudriavzevii | Staphylococcus aureus [11]
500 µg/mL: Bacillus subtilis [7]
62.5 µg/mL: all other assays above

CCc1ccc(-c2nc3cc(NC(=O)c4cc5ccccc5o4)ccc3o2)cc1
500 µg/mL: Bacillus subtilis [7]
125 µg/mL: Escherichia coli [1] | Bacillus subtilis [6] | Klebsiella pneumoniae [9] | Pichia kudriavzevii | Staphylococcus aureus [11]
62.5 µg/mL: all other assays above

CC1COc2c(N3CCN(C)CC3)c(F)cc3c(=O)c(C(=O)O)cn1c23 (configuration not stated) [OFLOXACIN]
1.9 µg/mL: Staphylococcus aureus [12]
3.9 µg/mL: Bacillus subtilis [6] | Klebsiella pneumoniae [9]
62.5 µg/mL: Pseudomonas aeruginosa [4] | Pseudomonas aeruginosa [10]
7.8 µg/mL: Escherichia coli [1]
0.12 µg/mL: Bacillus subtilis [7] | Klebsiella pneumoniae [8] | Staphylococcus aureus [11]

O=C(Nc1ccc2oc(Cc3ccccc3)nc2c1)c1cc2ccccc2o1
125 µg/mL: Bacillus subtilis [6] | Bacillus subtilis [7] | Staphylococcus aureus [11]
31.2 µg/mL: Pseudomonas aeruginosa [4] | Candida albicans [5] | Pichia kudriavzevii
62.5 µg/mL: all other assays above
